Data set [1] deals with Plasmodium falciparum K1. The data set can be described thus: Inhibition of CRT CVIET haplotype mutant in Plasmodium falciparum K1 isolate MRA-159 infected in erythrocytes assessed as chloroquine-coumarin probe accumulation at 10 uM after 10 hrs by Hoechst 33342 staining based flow cytometry (reference value: 35.57 +/- 3.84%). It counts as cell-based. More on the design: scale not given: the % may be the effect or the level left. The essentials: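 Infected erythrocyte cultures at 2.5% hematocrit and 7–12% parasitemia, synchronized to late-ring/early-trophozoite stage, were incubated with chloroquine-coumarin probe plus test agent for 10 h at 37 C. Cells were then washed, resuspended in PBS and read by flow cytometry (405 nm excitation, 450/50 filter). Hoechst-stained duplicate wells set parasitemia. Uptake = % infected erythrocytes fluorescent. Controls: PBS (negative), desipramine and parent compound (positive). ≥3 independent experiments; mean ± SEM.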
Background: Flow cytometry measures light scatter and fluorescence of single cells or particles in a stream.

Data set [2] concerns Plasmodium falciparum. Briefly: Potentiation of chloroquine-induced antimalarial activity against chloroquine-sensitive Plasmodium falciparum 3D7 isolate MRA-102 assessed as reduction in chloroquine IC50 at 500 nM relative to chloroquine alone. It counts as functional.
Data set [3] has as its system Plasmodium falciparum 7G8. The data set can be described thus: Inhibition of CRT SVMNT haplotype mutant in intermediate chloroquine-resistant Plasmodium falciparum 7G8 isolate MRA-154 t assessed as reversal of chloroquine resistance by measuring reduction in chloroquine IC50 at 500 nM relative to chloroquine alone.
The subject of data set [4] is Plasmodium falciparum K1. The data set can be described thus: Inhibition of CRT CVIET haplotype mutant in chloroquine-resistant Plasmodium falciparum K1 isolate MRA-159 assessed as reversal of chloroquine resistance by measuring reduction in chloroquine IC50 at 500 nM relative to chloroquine alone.
For data set [5], the system named is T1, Chloroquine resistance transporter (Plasmodium falciparum), Q9N623 [K76T].
T1 sequence (whole entry): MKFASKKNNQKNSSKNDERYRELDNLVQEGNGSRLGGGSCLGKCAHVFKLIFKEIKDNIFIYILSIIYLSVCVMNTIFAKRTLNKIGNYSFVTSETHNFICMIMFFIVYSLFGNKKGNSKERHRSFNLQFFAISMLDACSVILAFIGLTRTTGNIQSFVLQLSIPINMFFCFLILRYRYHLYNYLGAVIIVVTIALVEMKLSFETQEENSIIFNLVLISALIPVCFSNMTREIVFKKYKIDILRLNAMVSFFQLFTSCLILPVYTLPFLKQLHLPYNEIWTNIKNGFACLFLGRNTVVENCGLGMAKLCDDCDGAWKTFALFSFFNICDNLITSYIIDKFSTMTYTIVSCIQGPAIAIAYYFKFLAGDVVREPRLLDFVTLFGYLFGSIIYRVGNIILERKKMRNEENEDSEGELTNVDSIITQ
Briefly: Inhibition of CRT K76T mutant in chloroquine-resistant Plasmodium falciparum Dd2 isolate MRA-156 assessed as reversal of chloroquine resistance by measuring reduction in chloroquine IC50 at 500 nM relative to chloroquine alone.

Data set [6] concerns Plasmodium falciparum. Briefly: Intrinsic antimalarial activity against chloroquine-resistant Plasmodium falciparum K1 isolate MRA-159 harboring CRT CVIET haplotype mutant assessed as reduction in parasite viability at 500 nM. It counts as functional, organism-based.
For data set [7], the system named is Plasmodium falciparum. The data set can be described thus: Intrinsic antimalarial activity against chloroquine-resistant Plasmodium falciparum Dd2 isolate MRA-156 harboring CRT K76T mutant assessed as reduction in parasite viability at 500 nM. Format: functional, organism-based.
Data set [8] has as its system Plasmodium falciparum. The data set can be described thus: Intrinsic antimalarial activity against chloroquine/artemisinin-resistant Plasmodium falciparum ARS233 harboring CRT K76T mutant assessed as reduction in parasite viability at 500 nM. It counts as functional, organism-based.
In data set [9] the test system is Plasmodium falciparum. Briefly: Intrinsic antimalarial activity against chloroquine/artemisinin-resistant Plasmodium falciparum ARS272 harboring CRT K76T mutant assessed as reduction in parasite viability at 500 nM. It counts as functional, organism-based.
Data set [10] concerns Plasmodium falciparum. The data set can be described thus: Intrinsic antimalarial activity against chloroquine-resistant Plasmodium falciparum NHP4559 harboring CRT K76T mutant assessed as reduction in parasite viability at 500 nM. Format: functional, organism-based.
In data set [11] the test system is Plasmodium falciparum. The data set can be described thus: Intrinsic antimalarial activity against chloroquine/artemisinin-resistant Plasmodium falciparum NHP4773 harboring CRT K76T mutant assessed as reduction in parasite viability at 500 nM. It counts as functional, organism-based.
Data set [12] in a line: Resistance index, ratio of chloroquine IC50 for intermediate chloroquine-resistant Plasmodium falciparum 7G8 isolate MRA-154 CRT SVMNT haplotype mutant to chloroquine IC50 for chloroquine-sensitive Plasmodium falciparum 3D7 isolate MRA-102 at 500 nM. The procedure, abridged: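 Chloroquine IC50 was measured with the chemoreversal agent fixed at 500 nM in K1 or 7G8 and in sensitive 3D7 (means, n = 3). The resistance ratio is the chloroquine IC50 in K1 or 7G8 divided by the chloroquine IC50 in 3D7.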

The subject of data set [13] is Plasmodium falciparum. The data set can be described thus: Potentiation of chloroquine-induced antimalarial activity against chloroquine-sensitive Plasmodium falciparum 3D7 isolate MRA-102 assessed as concentration required for 50% reduction in chloroquine IC50 at 500 nM relative to chloroquine alone. Format: functional, organism-based.
A short description of data set [14]: Inhibition of CRT CVIET haplotype mutant in chloroquine-resistant Plasmodium falciparum K1 isolate MRA-159 assessed as reversal of chloroquine resistance by measuring reduction in chloroquine IC50 relative to chloroquine alone. The essentials:
(§1)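 Chloroquine IC50 was determined in the presence of a fixed 500 nM chemoreversal agent, against chloroquine alone. The RMI is the ratio of chloroquine IC50 with agent to chloroquine IC50 alone. Mean of n = 3; two-tailed t test versus chloroquine without agent.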

A short description of data set [15]: (§2) Inhibition of CRT SVMNT haplotype mutant in intermediate chloroquine-resistant Plasmodium falciparum 7G8 isolate MRA-154 assessed as reversal of chloroquine resistance by measuring reduction in chloroquine IC50 relative to chloroquine alone. The essentials: as §1
Data set [16] deals with Plasmodium falciparum 7G8. Described as §2. The procedure, abridged: as §1
The nature of data set [17]: Resistance index, ratio of EC50 for intermediate chloroquine-resistant Plasmodium falciparum 7G8 isolate MRA-154 CRT SVMNT haplotype mutant to EC50 for chloroquine-sensitive Plasmodium falciparum 3D7 isolate MRA-102. The procedure, abridged: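 EC50 is the concentration of chemoreversal agent that halves the chloroquine concentration needed to inhibit survival of half the parasites. It was derived from dose-dependent shifts in chloroquine IC50, measured in 7G8 and 3D7. The index is the 7G8 EC50 divided by the 3D7 EC50.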

The nature of data set [18]: Cytotoxicity against human AC10 cells assessed as reduction in cell viability by CellTiter-Glo assay. It counts as cell-based. The procedure, abridged: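 For TAMH (hepatocyte line) and AC10 (cardiomyocyte line), viability was read by ATP luminescence (CellTiter-Glo), and the value reported is IC50.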
(In general: In ATP-based viability assays light output follows the ATP content of the culture.)

Data set [19] in a line: Therapeutic index, ratio of IC50 for TAMH to EC50 for chloroquine-resistant Plasmodium falciparum K1 isolate MRA-159 CRT CVIET haplotype mutant. Format: toxicity. The conditions noted are these: mouse, TAMH cells; read-out: Ratio IC50/EC50. The procedure, abridged: (§3)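 Host-cell IC50 was measured by ATP-luminescence viability assay in TAMH hepatocytes (mean of n = 4 independent determinations) or AC10 cardiomyocytes. Each IC50 was divided by the K1 EC50, the concentration of chemoreversal agent that halves the chloroquine concentration needed for 50% parasite inhibition.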

Data set [20] can be described thus: Therapeutic index, ratio of IC50 for human AC10 cells to EC50 for chloroquine-resistant Plasmodium falciparum K1 isolate MRA-159 CRT CVIET haplotype mutant. The settings on record: read-out: Ratio IC50/EC50. It counts as toxicity. The essentials:
as §3

A short description of data set [21]: Aqueous kinetic solubility of compound in pH 7.4 solution incubated for 24 hrs. Format: physicochemical. The settings on record: aqueous solution pH 7.4, pH 7.4; read-out: Kinetic_solubility.
Data set [22] can be described thus: Permeability of compound incubated for 16 hrs at pH 7.4 by PAMPA. The conditions noted are these: read-out: Peff. It counts as ADME. In general terms: PAMPA measures passive passage across an artificial lipid membrane.

Activity calls are given as the source filed them. The calls are words filed in the database; no cut-off is given here.

`c1ccc(CN[C@@H]2C3CCN(CC3)[C@@H]2Cc2ccccc2)cc1` (relative stereo): the Activity with Plasmodium falciparum K1 [1] was 83.4%. The “Ratio IC50” value in the data set with Plasmodium falciparum [2] worked out at 1.26; in [3] it was 0.8; in the data set with Plasmodium falciparum K1 [4], 0.39; in data set [5], 0.6; in [12] it was 3.9. The result in the data set with Plasmodium falciparum [6], in the data set with Plasmodium falciparum [7], in the data set with Plasmodium falciparum [8], in the data set on Plasmodium falciparum [9], in the data set on Plasmodium falciparum [10] and in the data set with Plasmodium falciparum [11] was inactive. The outcome in the data set on Plasmodium falciparum [13] was inactive. Besides, the EC50 (as a rule, the concentration at which the effect is half-maximal) in data set [14] was found to be 0.17 µM; in data set [15] it was 0.38 µM. In data set [16], the inhibition entry is “Dose-dependent effect”. Also, the Ratio EC50 in [17] was 2. Besides, the IC50 (commonly the concentration that inhibits the measured activity by half) in [18] turned out to be 71.5 µM. In addition, the selectivity ratio in data set [19] was over 588; in data set [20] it was 420. The solubility kinetic at 24 h in data set [21] is over 0.31 mg/mL. The Papp at 16 h in data set [22] came to 145 nm/s.

Source of the values: ChEMBL document CHEMBL4428038, “Overcoming chloroquine resistance in malaria: Design, synthesis and structure-activity relationships of novel chemoreversal agents” (Eur J Med Chem, 2016).
